Assay outcomes deposited in PubChem BioAssay by several laboratories.
This is a sample that favours compounds with a hit; in the whole collection about 3.4% have one here.
IMP-1 inhibitor = inhibitors of Pseudomonas aeruginosa IMP-1 metallo-beta-lactamase; purified IMP-1, nitrocefin hydrolysis, epi-absorbance fluorescence; inhibition, % at 5.6 µM; actives 0.45% (n = 290,000); AID 1556;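 active = inhibition above the mean plus 3 SD of all compounds in the same screening run, cut at about 4.5% in these data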;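 also: 0% = IMP-1 with DMSO and 100% = DMSO wells lacking enzyme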
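Assay system: purified IMP-1; Quantity: IMP-1 0.2 nM before substrate addition; Medium: HEPES buffer pH 7.1 with ZnSO4 and Brij 35; Incubation: 15 min enzyme–compound preincubation, then 25 min nitrocefin reaction, 25 °C; Signal: fluorescence quenching readout, ex 480/em 530 nm; Controls: DMSO with and without IMP-1; Repeats: singlicate testing.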
MEKK2wt PB1 HTS = raises or lowers MEK5 binding to wildtype human MEKK2 PB1 domain | Q9Y2U5 | binding response (% of control), % at 10 µM | actives 1.1% (n = 290,000) | bead flow cytometry, Alexa488-MEK5 binding to MEKK2 WT; actives lie on both sides; in the data active = binding response below about 67% or above about 130%
MEKK2 mut-MEK5 = signal of MEK5 binding to mutant human MEKK2 PB1 domain. bead flow cytometry, Alexa488-MEK5 binding to MEKK2 mutant. percent response, % at 10 µM. actives 0.35% (n = 290,000); in the data active = percent response above about 24%, passing the limit was not always enough
MEKK3 PB1 HTS = raises or lowers MEK5 binding to the human MEKK3 PB1 domain | AID 1529 | binding response (% of control), % at 10 µM | Q99759 | bead-based flow cytometry, Alexa488-MEK5 binding to MEKK3; actives lie on both sides; 0 = blocked by unlabeled MEK5, 100 = vehicle | actives 1.4% (n = 290,000);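 active = binding response more than 3 SD above or below the average of its plate-row segment, actives on both sides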;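 also: Alexa488 bead fluorescence after subtracting the streptavidin-only scavenger bead signal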
Target sequence (Q99759 whole entry, looked up, the tested form may be a part): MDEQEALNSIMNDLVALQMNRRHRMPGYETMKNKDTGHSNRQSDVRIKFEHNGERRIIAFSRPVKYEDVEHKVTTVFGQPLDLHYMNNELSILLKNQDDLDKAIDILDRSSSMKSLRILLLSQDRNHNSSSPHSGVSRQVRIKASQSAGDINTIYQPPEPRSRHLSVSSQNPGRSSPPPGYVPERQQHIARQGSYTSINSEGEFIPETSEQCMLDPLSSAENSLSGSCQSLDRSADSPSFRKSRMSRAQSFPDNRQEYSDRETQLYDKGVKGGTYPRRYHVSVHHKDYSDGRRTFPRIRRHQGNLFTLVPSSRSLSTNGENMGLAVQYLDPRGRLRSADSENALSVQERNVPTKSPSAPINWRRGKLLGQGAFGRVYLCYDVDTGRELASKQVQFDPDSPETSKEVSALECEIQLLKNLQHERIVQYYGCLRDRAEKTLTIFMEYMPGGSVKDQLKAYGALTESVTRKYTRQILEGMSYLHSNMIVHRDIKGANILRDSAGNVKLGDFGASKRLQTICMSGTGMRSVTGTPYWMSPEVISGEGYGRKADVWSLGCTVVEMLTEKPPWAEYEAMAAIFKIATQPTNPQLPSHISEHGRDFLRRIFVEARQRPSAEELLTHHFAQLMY
VIM-2 inh = blocks Pseudomonas aeruginosa VIM-2 metallo-beta-lactamase. purified VIM-2, nitrocefin hydrolysis, epi-absorbance fluorescence. AID 1527. actives 0.89% (n = 290,000). inhibition, % at 5.6 µM;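 active = inhibition above the mean of all tested compounds plus 3 SD, cutoff set per screening run, cut at about 7.5% in these data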;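 also: red hydrolysis product quenches plate fluorescence so inhibitors raise well fluorescence; 0% = enzyme with DMSO and 100% = DMSO without enzyme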
* hit, by the source's call; / = not tested or not shown; [ ] = dose if it differs, or a comment.

SMILES	IMP-1 inhibitor	MEKK2wt PB1 HTS	MEKK2 mut-MEK5	MEKK3 PB1 HTS	VIM-2 inh
COc1ccc(C(=O)NC(=S)Nc2cccc(S(=O)(=O)N3CCOCC3)c2)cc1	-4	87	-5	89	-3
O=c1[nH]cc(N=Cc2cc(Cl)cc(Cl)c2O)c(=O)[nH]1	12*	100	0	102	0
O=C(N/N=C/c1ccc(O)cc1)c1ccncc1	-2	101	2	98	-3
Cc1cc(/C=C(\C#N)C(=O)Nc2ccc(F)cc2)c(C)n1-c1ccc(N2CCOCC2)c([N+](=O)[O-])c1	5.0*	101	1	101	1
CCn1c2ccccc2c2nnc(SCC(=O)NC3CCS(=O)(=O)C3)nc21 (stereo not drawn)	-4	95	-1	89	3
CCOC(=O)c1c[nH]c2c(Cl)ccc(Cl)c2c1=O	0	98	4	101	8.6*
COc1ccc2[nH]c(C(=O)Nc3ccc4c(c3)OCO4)cc2c1	-3	100	0	103	-3
O=C(O)C1C2C=CC3(CN(Cc4ccco4)C(=O)C13)O2 (stereo not drawn)	-4	99	-1	99	-4
COc1cc(/C=N/NC(=O)c2cncc(Br)c2)ccc1OC(=O)c1ccc2c(c1)OCO2	46*	102	-2	106	0
O=S(=O)(Nc1ccc2c3c(cccc13)CC2)c1ccc(F)cc1	7.8*	98	3	99	0
CCOc1ccc(N(C(=O)Nc2ccccc2)C2=NCCC2)cc1	-3	101	1	100	-5
Cc1ccc(S(=O)(=O)N(CCCO)Cc2cc3c(C)ccc(C)c3[nH]c2=O)cc1	-3	-2.0*	-12	90	-2
COC(=O)c1ccc2c(c1)C(C)(C)C(/C=C/c1ccc(O)cc1)=[N+]2C	-4	51*[inhibitor]	-8	72	-1
CSc1n[nH]c(=O)n1C1CCCCC1	-2	102	-1	101	-3
CS(=O)(=O)c1cnc2c(-c3ccc(F)cc3)cnn2c1N	-2	98	1	101	-3
C=CCn1cc(CN2CCC(C(=O)Nc3cccc(-c4cccc(Cl)c4)c3)CC2)c(C)n1	0	157*	10	99	2
CCNc1ccc(Br)cc(C(=O)/C=C/c2ccc(Cl)cc2)c1=O	4.5*	72	-5	88	1
COC(=O)c1c(NC(=O)c2ccco2)sc(C(=O)N(C)C)c1C	1	97	2	96	12*
O=C(O)C1=C(C(=O)Nc2cccc(C(F)(F)F)c2)CCCC1	18*	93	-3	96	5
Cc1ccc(C(=O)N/N=C/c2cc(C)n(-c3ccc(Br)cc3)c2C)cc1[N+](=O)[O-]	-2	92	-4	95	-3
Cc1c(OCC(=O)NCC2CCC(C(=O)O)CC2)ccc2c3c(c(=O)oc12)CCC3 (stereo not drawn)	-4	101	3	103	9.4*
COCCOC(=O)/C(=C/c1ccc(OC(=O)c2ccccc2)cc1)C(C)=O	-1	4.0*	17	96	-1
CC(C)C(C(=O)O)N1C(=O)/C(=C/C=C/c2ccco2)SC1=S (stereo not drawn)	5.8*	97	-3	100	-1
COc1cccc(C2CC(c3cccs3)=NN2S(C)(=O)=O)c1 (stereo not drawn)	-2	3.0*	19	100	-2
O=C(NCc1cccnc1)c1cc(Sc2ccccc2Cl)nc2ccccc12	-2	102	-1	99	-1
SMILES	IMP-1 inhibitor	MEKK2wt PB1 HTS	MEKK2 mut-MEK5	MEKK3 PB1 HTS	VIM-2 inh
O=C(O)c1ccc(-c2ccco2)n1Cc1ccccc1	8.8*	96	-4	93	2
CCOC(=O)c1c(C)[nH]c(C(=O)OCc2ccc(F)cc2)c1C	-2	100	1	102	-2
O=C(NC1CCCCCC1)C1CCCN(S(=O)(=O)c2cccs2)C1 (stereo not drawn)	-2	114	8	110	0
COCCCNC(=O)c1ccc(Cn2c(=O)c3ccccc3n(CC(=O)NCc3ccco3)c2=O)cc1	0	94	-4	96	-2
Cn1c(CC(=O)NC(C)(C)CO)c(Sc2ccccc2)c2ccccc21	-3	93	2	89	-2
CC(C)(C)c1ccc(C(=O)CC(=O)c2cc(Cl)ccc2O)cc1	-3	91	-9	94	-2
Cc1sc(-c2ccncc2)nc1OC(=O)c1ccc(F)cc1F	10*	106	2	96	0
